Assay outcomes (PubChem BioAssay)
Sampled rows, rich in hits. Any-hit rate of the full collection: about 2.8%.
NPY-Y2 antag – blocks the human neuropeptide Y Y2 receptor | NPY-Y2 expressing cells, antagonist mode | P49146 | AID 793 | 0.99% of 140,000 active | inhibition, % at 2.7 µM; in the data active means inhibition above about 17%;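 further: 0% = vehicle with agonist challenge and 100% = reference antagonist with challenge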
EP2 mod – modulates human prostaglandin E2 receptor EP2 signaling; induction, % at 25 µM; P43116; AID 940; 0.83% of 260,000 active; EP2-expressing cells, cAMP HTRF FRET, PGE2 co-stimulation;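 active means compounds whose cAMP rise, as percent of the full-agonist control response, exceeds 60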;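 further: rat C6 glioma line stably carrying human EP2 under a CMV promoter; the protocol text gives 20 µM as final concentration; 100% = response of wells given 1 µM PGE2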
Target sequence (P43116 whole entry, looked up): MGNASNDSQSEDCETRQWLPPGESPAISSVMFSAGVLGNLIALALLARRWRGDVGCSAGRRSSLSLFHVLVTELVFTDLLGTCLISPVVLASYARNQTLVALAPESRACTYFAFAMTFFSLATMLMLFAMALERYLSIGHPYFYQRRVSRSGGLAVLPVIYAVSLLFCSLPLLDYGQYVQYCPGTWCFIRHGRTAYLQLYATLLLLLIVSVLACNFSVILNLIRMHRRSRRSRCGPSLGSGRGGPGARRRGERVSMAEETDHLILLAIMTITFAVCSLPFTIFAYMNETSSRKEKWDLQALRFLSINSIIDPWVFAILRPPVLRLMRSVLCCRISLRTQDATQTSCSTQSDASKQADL
NPY-Y1 PAM-ag – potentiates or activates human NPY-Y1 receptor; 0.37% of 220,000 active; activation, % at 3.6 µM; NPY-Y1 expressing cells, potentiator/agonist activation; P25929; in the data active means activation above about 33%, passing the limit was not always enough;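 further: cells stimulated with NPY at EC10 then isoproterenol at EC100; 0% = low agonist plus stimulus and 100% = saturating agonist plus stimulus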
NPY-Y1 antag – NPY-Y1 (human) receptor antagonism; HEK293-CNG Y1 cells, membrane potential fluorescence; NPY at EC95, then isoproterenol; inhibition, % at 3.6 µM; 1% of 200,000 active; AID 1040;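 active means inhibition above the campaign mean inhibition of all tested compounds plus 3 SD, cut at about 20% in these data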;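 further: 0% = DMSO wells given NPY plus isoproterenol and 100% = isoproterenol alone without NPY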
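Material: HEK293 Y1/CNG channel cell line | Also added: NPY (25 nM), isoproterenol (1 µM), Ro 20-1724 (25 µM) | Compound: One concentration, 3.6 µM, in 0.4% DMSO | Schedule: 3 h dye uptake, 1 h room-temperature compound, 45 min post-isoproterenol | Signal: Membrane-potential fluorescent dye readout | Read-out: % inhibition of NPY effect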
NPY-Y2 PAM-ag – potentiates or activates human NPY-Y2 receptor; P49146; cells expressing NPY-Y2, potentiator/agonist read-out; activation, % at 3.6 µM; 0.45% of 220,000 active; AID 1359; in the data active means activation above about 27%;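 further: cells stimulated with NPY near EC25 plus isoproterenol at EC100; 0% = vehicle plus submaximal agonist and 100% = vehicle plus saturating agonist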
PGE2 EP2 inh – inhibitors of human EP2 prostaglandin E2 receptor. C6 glioma cells expressing human EP2, cAMP TR-FRET; cells stimulated with saturating PGE2. inhibition, % at 25 µM. 0.52% of 260,000 active. AID 1422;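 active means percent inhibition above 40 after rounding to a whole number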;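 further: rat C6 glioma host cells with rolipram phosphodiesterase inhibitor present; the protocol text gives 20 µM as final concentration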
An asterisk follows results filed as active; . = no result shown.

SMILES	NPY-Y2 antag	EP2 mod	NPY-Y1 PAM-ag	NPY-Y1 antag	NPY-Y2 PAM-ag	PGE2 EP2 inh
CC1=CC=CC2=NC(=O)CC(C)(C(=O)NCC(c3ccccc3)c3ccccc3)N12 (centres undefined)	.	-6	.	.	.	3
O=C(O)[C@@H]1[C@H](C(=O)Nc2cccc3cccnc23)[C@@H]2CC[C@H]1O2	.	-54	.	.	.	58*
CC1CCCN(CC(=O)N2c3ccccc3Sc3ccccc32)C1 (centres undefined)	.	34	4	0	0	1
Cc1cc(Oc2ccc3ccccc3c2)nc(SCC(=O)c2ccccc2)n1	41*	50	-114	50*	-17	10
CCc1ccc2[nH]c(=O)c(C(c3nnnn3Cc3ccccc3)N3CCCCC3)cc2c1 (centres undefined)	.	-12	.	.	.	9
Cc1onc(-c2c(F)cccc2Cl)c1C(=O)N[C@@H]1C(=O)N2[C@H]1SC(C)(C)[C@H]2C(=O)O	.	20	.	.	.	55*
Cc1ccc2c(c1)cc(C)c1nn(CC(=O)N3CCNC(=O)C3(C)C)c(=O)n12	.	-17	.	.	.	5
Cc1ccc(-c2nnc(N3CCOCC3)c3ccccc23)cc1S(=O)(=O)NCC1CCCO1 (centres undefined)	2	13	-1	5	0	21
C=CCOc1nc(-c2ccccc2Cl)nc2ccccc12	.	63*	-6	.	-20	6
CCOC(=O)c1c(CCl)nc2ccccc2c1-c1ccccc1	.	87*	8	.	-7	6
Oc1ccccc1/C=N/Nc1ccnc(SCc2ccccc2)n1	0	6	-20	10	-1	9
COc1cccc(-n2nnc3c(=O)n(Cc4cccc(C)c4)cnc32)c1	.	.	.	.	.	10
O=C(COc1ccc(F)cc1)N1c2ccccc2CCc2ccccc21	5	28	1	-4	19	12
N#Cc1c(NC(=O)c2cc(-c3ccc(Cl)cc3Cl)on2)sc2c1CCC2	.	11	.	.	.	9
Cc1cc2ccccc2c(=O)n1CC(=O)N1CCN(c2cccc(Cl)c2)CC1	3	-4	21	0	12	11
CCOc1ccc(-c2nnc3sc(COc4ccccc4)nn23)cc1	2	-44	7	-2	-3	4
CC(C)(C)c1ccc(O)c(CN(Cc2c(O)ccc3ccccc23)C2CCCCC2)c1	.	35	.	.	.	39
COc1ccccc1C1(O)CCN(CC(O)c2ccc3c(c2)OCCO3)CC1 (centres undefined)	.	-26	.	.	.	7
CCSc1nnc(NC(=O)NC(CC)(C(F)(F)F)C(F)(F)F)s1	0	-10	47*	1	23	16
Cc1oc(C2CC2)cc1C(=O)N1CCn2c(nnc2C2CC2)C1	.	2	.	.	.	.
COC(=O)c1cc2c(=O)n3ccccc3nc2n(Cc2ccc(C)cc2)c1=N	.	7	.	.	.	7
NC(N)=N/N=C/c1ccc(OCc2ccc(Cl)cc2)cc1	6	-24	-36	11	-22	64*
O=C(NCC1CCCO1)c1ccc(NC(=O)C2CC=CCC2C(=O)O)cc1 (centres undefined)	1	11	-18	7	-2	12
COC1=CC(=O)C=C(OC)C1=O	.	-24	.	.	.	75*
CCOC(=O)C(=CNc1ccc(C(F)(F)F)cc1Cl)C(=O)OCC	.	69*	-26	.	-28	6
SMILES	NPY-Y2 antag	EP2 mod	NPY-Y1 PAM-ag	NPY-Y1 antag	NPY-Y2 PAM-ag	PGE2 EP2 inh
O=S(=O)(NCc1ccccc1)c1ccc(S(=O)(=O)N2CCCCCC2)cc1	.	-46	.	.	.	12
CCOc1cc(C2C(C(=O)c3ccco3)=C(O)C(=O)N2CCc2ccccc2)ccc1O (centres undefined)	36*	13	-31	39*	-24	11
Cc1cc(S(=O)(=O)N2c3ccccc3CC2C)ccc1-n1cnnn1 (centres undefined)	.	-27	.	.	.	12
Cc1nonc1CC(=O)N1CCC(n2nnc(-c3ccc(F)cc3)n2)CC1	.	-2	.	.	.	.
O=C(COC(=O)C(Cc1ccccc1)NC(=O)c1ccco1)NC1CC1 (centres undefined)	-1	39	3	1	10	6
O=C1C2=C(Nc3cc([N+](=O)[O-])ccc3N2)O[C@@H]1c1c[nH]c2ccc(COc3ccccc3)cc12	.	9	.	.	.	60*
CCOC(=O)c1c(C)[nH]c(C)c1C(=O)CSc1nnnn1-c1ccccc1	1	64*	-10	-1	-11	15
O=C(O)c1ccc(N/N=C/c2cn(Cc3ccccc3F)c3ccccc23)cc1	.	87*	20	.	7	5
C[C@@]12C[C@H](O)[C@@H]3[C@H](CCC4=CC(=O)CC[C@]43C)[C@H]1CC[C@H]2c1csc(N)n1	.	-24	.	.	.	66*
O=C(Nc1cccc2c1CCCC2)C1CCN(S(=O)(=O)c2ccc(-n3cnnn3)cc2)CC1	.	-84	.	.	.	8
Fc1cccc(Oc2nc3ccccc3n3cccc23)c1	8	62*	-6	13	-10	14
Cc1cccc2cc(CN(Cc3ccc4c(c3)OCO4)Cc3nnnn3C3CCCCC3)c(=O)[nH]c12	.	68*	.	.	.	14
CCOC(=O)c1c(NC(=O)c2cccs2)sc2c1CCC2	.	.	.	.	.	76*
CCOC(=O)C1=NN(c2ccccc2)C(=O)C1	.	17	16	.	-25	12
CCCc1c(-c2ccc(O)cc2)nn(-c2ccc(O)cc2)c1-c1ccc(O)cc1	.	-22	.	.	.	100*
CC1CCN(C(=O)CSc2nc3ccccc3s2)CC1	13	-33	-16	11	-23	.
O=C1OCCN1C(=O)[C@H]1[C@H](c2ccc([N+](=O)[O-])cc2)C(c2cccc(Cl)c2)=NN1c1ccccc1	-1	-10	29	-7	31*	11
Fc1cccc(NC(=S)N2CCCCC2)c1	1	5	104*	-3	-5	16
COc1ccc(N(C(=O)c2cnsn2)C(C(=O)NC2CCCCC2)c2ccncc2)cc1 (centres undefined)	1	7	-10	17	-9	6
CCn1nnc(NC(=O)c2ccc(Cl)cc2Cl)n1	.	-30	.	.	.	16
Cc1cccc(Nc2nc(N)c([N+](=O)[O-])c(N3CC(C)CC(C)C3)n2)c1 (centres undefined)	0	63*	36	-6	12	5
O=C(NCCN1CCN(c2ccccc2)CC1)C1CCN(S(=O)(=O)N2CCOCC2)CC1	-1	-6	32*	-2	-8	5
CSc1nnc(-c2ccccc2)c(-c2ccccc2)n1	.	21	9	.	21	8
COC(=O)[C@@]1(Cc2ccc(F)cc2)[C@H]2c3cc(C(=O)N(C)C)n(Cc4ccccc4)c3C[C@H]2CN1C(=O)c1ccccc1	21*	27	-11	32*	3	8
